Experimental data as given in ChEMBL document CHEMBL3758117, “Discovery of indeno[1,2-b]quinoxaline derivatives as potential anticancer agents” (Eur J Med Chem, 2016).
The source made the active and inactive calls. The calls are words filed in the database; no cut-off is given here.

Tests used:
[1] = Induction of apoptosis in human HuH7 cells assessed as upregulation of activated caspase 3 at 1 to 10 uM after 24 hrs by Western blot analysis; type: functional, cell-based; conditions: Huh-7
Summary of the method: (§1)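 Huh-7 cells were treated with DMSO or compound at 1, 5 and 10 μM for 24 h. Cells were lysed in NP-40 buffer with protease and phosphatase inhibitors, and protein was measured by Bradford. Lysate protein was resolved by SDS-PAGE and transferred to PVDF. Membranes were blocked in 5% milk, probed with primary antibodies for 2 h and secondary antibodies for 30 min, and detected by ECL, with β-actin as loading control.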

[2] = biological target: DNA topoisomerase 2-alpha (Homo sapiens) (UniProt P11388); assay: Inhibition of human DNA topoisomerase 2-mediated relaxation of supercoiled pBR322 DNA at 100 uM after 30 mins by ethidium bromide staining based agarose gel electrophoresis
Summary of the method: (§2)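 Human topo I or topo II (2 units) was reacted with 0.2 μg supercoiled pBR322 in 20 μl Tris-HCl pH 7.5 containing KCl, DTT, EDTA, MgCl2 and BSA, with DMSO held at 0.5%, for 30 min at 37°C. The reaction was stopped with SDS. Samples were run on 1% agarose in Tris-acetate/EDTA at 1.5 V/cm for 2-3 h and stained with ethidium bromide. Relaxation was quantified by densitometry of the supercoiled band area.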

[3] = test system: Huh-7; assay: Induction of apoptosis in human HuH7 cells assessed as downregulation of Bcl-2 expression at 1 to 10 uM after 24 hrs by Western blot analysis; type: functional, cell-based; summary of the method: as §1
[4] = test system: Huh-7; assay: Antitumor activity against human HuH7 cells xenografted in zebrafish assessed as reduction in tumor size after 24 to 48 hrs post injection by fluorescence microscopy; type: functional, cell-based
Summary of the method: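 About 100 Huh-7 cells were implanted into the yolk sac of anesthetized 48 hpf zebrafish embryos. Embryos were then kept in water containing compound at 0.1 to 2.0 μg/ml for 24 and 48 h post-injection. Embryos were imaged by fluorescence microscopy, with red fluorescence intensity taken as proportional to xenograft tumor size.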

[5] = Selectivity index, ratio of IC50 for human MRC5 cells to IC50 for human H1299 cells; type: functional
[6] = Cell cycle arrest in human HuH7 cells assessed as accumulation at G1 phase at 10 uM for 24 hrs by propidium iodide staining based flow cytometry (reference value: 62.1 +/- 1.4%); type: functional; conditions: Huh-7
[7] = test system: MRC5; assay: Selectivity index, ratio of IC50 for human MRC5 cells to IC50 for human PC3 cells; type: functional
[8] = Cell cycle arrest in human HuH7 cells assessed as accumulation at S phase at 1 uM for 24 hrs by propidium iodide staining based flow cytometry (reference value: 11.4 +/- 2.4%); type: functional; conditions: Huh-7
[9] = biological target: RAC-beta serine/threonine-protein kinase (Homo sapiens) (UniProt P31751); assay: Inhibition of AKT2 phosphorylation in human HuH7 cells at 1 to 10 uM after 24 hrs by immunoblot analysis; type: cell-based; conditions: Huh-7; summary of the method: as §1
[10] = Antiproliferative activity against human PC3 cells after 72 hrs by XTT assay; type: functional, cell-based; conditions: PC-3, 72 h
Summary of the method: (§3)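 Cells kept as monolayers in DMEM with 10% FBS, penicillin, streptomycin and amphotericin at 37°C, 5% CO2. Seeded at 5 x 10³ cells/well and exposed to compound for 72 h in medium with 10% FBS. XTT plus electron-coupling reagent added, 4 h at 37°C, absorbance read at 492 nm. Percent of control growth uses mean absorbance (n = 3). The 50% value is taken from the linear portion of the curve.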

[11] = biological target: Proto-oncogene tyrosine-protein kinase Src (Homo sapiens) (UniProt P12931); assay: Inhibition of Src phosphorylation in human HuH7 cells at 1 to 10 uM after 24 hrs by immunoblot analysis; type: cell-based; conditions: Huh-7; summary of the method: as §1
[12] = biological target: T1, DNA topoisomerase 1 (Homo sapiens) (UniProt P11387); assay: Inhibition of human DNA topoisomerase 1-mediated relaxation of supercoiled pBR322 DNA at 10 uM after 30 mins by ethidium bromide staining based agarose gel electrophoresis; summary of the method: as §2
T1 sequence (whole entry): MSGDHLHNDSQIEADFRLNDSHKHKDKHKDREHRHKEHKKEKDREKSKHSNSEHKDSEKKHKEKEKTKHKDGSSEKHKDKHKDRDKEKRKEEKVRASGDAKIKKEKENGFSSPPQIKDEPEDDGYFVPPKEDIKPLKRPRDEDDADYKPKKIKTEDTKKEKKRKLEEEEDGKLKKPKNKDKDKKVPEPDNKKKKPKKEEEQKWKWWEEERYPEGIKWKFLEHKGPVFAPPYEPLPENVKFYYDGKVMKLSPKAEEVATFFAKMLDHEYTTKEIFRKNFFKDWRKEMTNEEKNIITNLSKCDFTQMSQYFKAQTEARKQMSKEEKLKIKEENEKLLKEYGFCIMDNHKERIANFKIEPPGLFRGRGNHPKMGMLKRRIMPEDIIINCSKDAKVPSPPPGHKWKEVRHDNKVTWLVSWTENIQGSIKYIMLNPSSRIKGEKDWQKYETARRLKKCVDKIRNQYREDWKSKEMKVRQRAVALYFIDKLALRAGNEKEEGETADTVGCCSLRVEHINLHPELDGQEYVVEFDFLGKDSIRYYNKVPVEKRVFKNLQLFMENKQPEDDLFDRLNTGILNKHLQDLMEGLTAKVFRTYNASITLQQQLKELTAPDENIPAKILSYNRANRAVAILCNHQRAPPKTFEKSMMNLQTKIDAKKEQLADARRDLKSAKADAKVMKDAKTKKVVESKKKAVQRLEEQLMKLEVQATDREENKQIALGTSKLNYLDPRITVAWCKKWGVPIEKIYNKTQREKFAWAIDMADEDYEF

[13] = Cell cycle arrest in human HuH7 cells assessed as accumulation at sub G1 phase at 10 uM for 24 hrs by propidium iodide staining based flow cytometry (reference value: 1.3 +/- 0.7%); type: functional; conditions: Huh-7
[14] = Induction of apoptosis in human HuH7 cells assessed as upregulation of activated caspase 7 at 1 to 10 uM after 24 hrs by Western blot analysis; type: functional, cell-based; conditions: Huh-7; summary of the method: as §1
[15] = test system: Escherichia coli; assay: Binding affinity to Escherichia coli negative supercoiled pBR322 DNA at 10 uM after 12 hrs by ethidium bromide staining based agarose gel electrophoresis
Summary of the method: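 Negatively supercoiled pBR322 (400 ng) in TE buffer pH 8.0 was incubated with compound at 10 μM for 12 h at room temperature. Loading buffer with sarkosyl was added. Samples were run on 1% agarose at 6 V/cm for 2.5 h in TAE pH 8.5, stained with ethidium bromide and photographed under UV.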

[16] = Cell cycle arrest in human HuH7 cells assessed as accumulation at S phase at 5 uM for 24 hrs by propidium iodide staining based flow cytometry (reference value: 11.4 +/- 2.4%); type: functional; conditions: Huh-7
[17] = test system: Huh-7; assay: Induction of apoptosis in human HuH7 cells assessed as cell shrinkage at 5 uM after 24 hrs by light microscopy; type: functional, cell-based
[18] = test system: MDA-MB-231; assay: Antiproliferative activity against human MDA-MB-231 cells after 72 hrs by XTT assay; type: functional, cell-based; conditions: MDA-MB-231, 72 h; summary of the method: as §3

Sequence of RAC-beta serine/threonine-protein kinase (Homo sapiens) (P31751 whole entry): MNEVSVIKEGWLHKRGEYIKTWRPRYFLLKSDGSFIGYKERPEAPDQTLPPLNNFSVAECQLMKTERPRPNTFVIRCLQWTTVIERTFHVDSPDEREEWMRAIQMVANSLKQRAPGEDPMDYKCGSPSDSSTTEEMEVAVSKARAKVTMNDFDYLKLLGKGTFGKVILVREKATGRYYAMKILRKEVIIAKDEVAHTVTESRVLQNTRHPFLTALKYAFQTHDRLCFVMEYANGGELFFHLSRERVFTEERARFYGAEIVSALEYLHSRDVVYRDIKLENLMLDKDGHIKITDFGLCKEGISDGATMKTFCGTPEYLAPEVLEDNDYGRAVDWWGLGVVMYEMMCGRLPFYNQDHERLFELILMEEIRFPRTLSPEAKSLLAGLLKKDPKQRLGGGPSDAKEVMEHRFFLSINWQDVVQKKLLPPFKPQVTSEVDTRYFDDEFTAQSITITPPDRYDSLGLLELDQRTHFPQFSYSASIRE
Sequence of Proto-oncogene tyrosine-protein kinase Src (Homo sapiens) (P12931 2-536 limits assumed): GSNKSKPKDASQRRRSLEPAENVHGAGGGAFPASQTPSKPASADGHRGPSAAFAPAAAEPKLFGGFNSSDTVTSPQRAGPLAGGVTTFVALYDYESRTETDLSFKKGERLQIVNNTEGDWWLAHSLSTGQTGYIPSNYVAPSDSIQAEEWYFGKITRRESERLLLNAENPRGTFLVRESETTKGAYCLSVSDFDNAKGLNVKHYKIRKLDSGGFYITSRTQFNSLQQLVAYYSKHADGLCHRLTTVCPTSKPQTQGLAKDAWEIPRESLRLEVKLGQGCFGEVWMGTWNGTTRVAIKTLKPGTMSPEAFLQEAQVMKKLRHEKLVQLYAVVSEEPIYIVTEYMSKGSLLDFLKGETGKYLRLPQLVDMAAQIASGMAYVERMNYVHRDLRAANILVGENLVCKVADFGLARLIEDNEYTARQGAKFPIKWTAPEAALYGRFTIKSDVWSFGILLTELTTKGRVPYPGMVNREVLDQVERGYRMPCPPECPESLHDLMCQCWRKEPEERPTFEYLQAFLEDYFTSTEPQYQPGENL
Sequence of DNA topoisomerase 2-alpha (Homo sapiens) (P11388 whole entry): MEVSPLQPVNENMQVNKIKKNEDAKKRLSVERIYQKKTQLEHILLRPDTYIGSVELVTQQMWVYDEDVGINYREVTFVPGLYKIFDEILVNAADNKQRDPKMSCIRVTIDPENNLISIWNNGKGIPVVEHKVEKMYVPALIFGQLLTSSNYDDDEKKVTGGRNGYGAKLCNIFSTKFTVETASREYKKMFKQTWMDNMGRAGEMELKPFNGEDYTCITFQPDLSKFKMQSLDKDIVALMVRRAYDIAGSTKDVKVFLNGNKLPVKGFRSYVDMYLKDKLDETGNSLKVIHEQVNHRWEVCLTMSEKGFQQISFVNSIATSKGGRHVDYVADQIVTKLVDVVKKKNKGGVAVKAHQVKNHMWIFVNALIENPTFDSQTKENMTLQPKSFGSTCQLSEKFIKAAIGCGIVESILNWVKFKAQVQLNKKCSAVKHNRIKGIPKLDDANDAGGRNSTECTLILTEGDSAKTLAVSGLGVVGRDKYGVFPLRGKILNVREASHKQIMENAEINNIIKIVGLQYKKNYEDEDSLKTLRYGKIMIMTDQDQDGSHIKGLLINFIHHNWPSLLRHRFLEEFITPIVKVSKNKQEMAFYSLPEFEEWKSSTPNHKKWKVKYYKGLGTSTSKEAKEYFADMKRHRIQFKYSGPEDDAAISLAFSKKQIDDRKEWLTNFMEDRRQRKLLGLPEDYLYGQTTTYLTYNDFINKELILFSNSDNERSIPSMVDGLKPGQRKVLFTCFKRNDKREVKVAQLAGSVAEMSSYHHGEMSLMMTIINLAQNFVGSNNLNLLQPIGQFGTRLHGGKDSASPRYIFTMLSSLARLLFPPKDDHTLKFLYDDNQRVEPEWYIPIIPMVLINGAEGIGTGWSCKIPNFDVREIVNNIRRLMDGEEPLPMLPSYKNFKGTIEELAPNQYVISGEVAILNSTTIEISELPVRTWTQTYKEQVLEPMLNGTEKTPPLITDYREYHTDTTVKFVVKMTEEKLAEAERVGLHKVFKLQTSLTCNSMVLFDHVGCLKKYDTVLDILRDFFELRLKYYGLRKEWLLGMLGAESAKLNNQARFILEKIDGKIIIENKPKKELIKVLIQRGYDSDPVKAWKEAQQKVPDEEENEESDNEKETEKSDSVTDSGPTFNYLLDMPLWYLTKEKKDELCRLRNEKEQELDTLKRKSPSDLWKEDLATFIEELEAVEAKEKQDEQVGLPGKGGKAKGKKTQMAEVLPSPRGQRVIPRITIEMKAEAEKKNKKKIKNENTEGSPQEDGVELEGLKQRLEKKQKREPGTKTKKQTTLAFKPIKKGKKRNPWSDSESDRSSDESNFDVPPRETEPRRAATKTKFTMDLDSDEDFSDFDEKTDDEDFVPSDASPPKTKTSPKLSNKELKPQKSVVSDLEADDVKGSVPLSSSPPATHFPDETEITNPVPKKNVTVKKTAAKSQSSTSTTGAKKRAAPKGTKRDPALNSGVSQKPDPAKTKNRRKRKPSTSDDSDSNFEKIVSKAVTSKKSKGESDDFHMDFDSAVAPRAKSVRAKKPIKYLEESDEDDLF

inhibition call (active/not active) [2]: Active | inhibition [9]: Active | inhibition [11]: Active | inhibition [12]: Active | Activity [15]: Active | IC50 [18]: 870 nM
Structure (SMILES): CN(C)CCCNC(=O)c1cccc2nc3c(nc12)-c1ccccc1/C3=N\OCCCN(C)C.Cl
Activity [1]: Dose-dependent effect | Activity [3]: Dose-dependent effect | inhibition [4]: Dose-dependent effect | Ratio IC50 [5]: 5.45 | Activity [6]: 30.4% | Ratio IC50 [7]: 38.43 | Activity [8]: 21.6% | IC50 [10]: 820 nM | Activity [13]: 23.4% | Activity [14]: Dose-dependent effect | Activity [16]: 30.5% | Activity [17]: Active
